Test results from ChEMBL document CHEMBL4627265, “Optimization of 8-oxoadenines with toll-like-receptor 7 and 8 activity” (Bioorg Med Chem Lett, 2020).
Active and inactive are the calls of the source. The calls are words filed in the database; no cut-off is given here.

Assays:
Format in all cases: cell-based
[1] = target: T1, Toll-like receptor 8 (Homo sapiens) (UniProt Q9NR97); assay: Agonist activity at TLR8 in human PBMC assessed as induction of myeloid dendritic cell maturation by measuring increase in MHC-1 level at 0.1 uM after 6 hrs by flow cytometry relative to control
T1 sequence (whole entry): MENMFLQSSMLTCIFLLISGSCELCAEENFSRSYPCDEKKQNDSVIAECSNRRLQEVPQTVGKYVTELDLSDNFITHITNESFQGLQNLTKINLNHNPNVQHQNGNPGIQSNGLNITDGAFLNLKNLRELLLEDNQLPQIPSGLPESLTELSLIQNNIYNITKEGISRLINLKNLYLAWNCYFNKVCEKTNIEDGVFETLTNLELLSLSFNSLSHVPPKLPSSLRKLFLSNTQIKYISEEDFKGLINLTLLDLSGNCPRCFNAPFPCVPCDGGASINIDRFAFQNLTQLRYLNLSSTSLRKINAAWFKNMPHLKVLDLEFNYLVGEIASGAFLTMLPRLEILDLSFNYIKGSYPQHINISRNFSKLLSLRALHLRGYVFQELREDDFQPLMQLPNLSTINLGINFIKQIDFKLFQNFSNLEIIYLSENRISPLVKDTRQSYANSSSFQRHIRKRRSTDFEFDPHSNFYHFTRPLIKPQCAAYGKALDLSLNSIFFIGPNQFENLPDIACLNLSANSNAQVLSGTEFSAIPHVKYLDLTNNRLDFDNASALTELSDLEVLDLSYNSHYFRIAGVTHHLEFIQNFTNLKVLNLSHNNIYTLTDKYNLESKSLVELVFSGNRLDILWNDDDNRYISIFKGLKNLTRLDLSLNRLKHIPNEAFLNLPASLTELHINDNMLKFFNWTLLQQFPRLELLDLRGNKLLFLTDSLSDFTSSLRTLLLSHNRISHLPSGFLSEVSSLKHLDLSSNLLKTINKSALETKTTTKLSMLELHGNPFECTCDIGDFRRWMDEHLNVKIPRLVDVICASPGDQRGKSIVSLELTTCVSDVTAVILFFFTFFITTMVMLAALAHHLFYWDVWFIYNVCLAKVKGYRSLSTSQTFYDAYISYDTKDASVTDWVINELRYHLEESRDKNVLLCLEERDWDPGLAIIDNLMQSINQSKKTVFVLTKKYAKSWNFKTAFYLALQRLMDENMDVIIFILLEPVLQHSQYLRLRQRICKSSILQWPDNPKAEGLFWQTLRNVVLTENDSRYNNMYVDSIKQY
Procedure, shortened: (§1)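 hPBMCs stimulated 6 h at a single 0.1 μM dose; HLA-DR, MHC-I, CD80 and CD86 on mDCs and pDCs measured by flow cytometry, expressed as fold change versus unstimulated cells. Mean ± SD of three independent experiments in three different donors.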

[2] = target: TLR7 and TLR8 (Homo sapiens) (UniProt Q9NYK1+Q9NR97); assay: Agonist activity at TLR7/TLR8 in human PBMC assessed as IFN alpha level
Procedure, shortened: (§2)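 IFNα secretion by hPBMCs across a μM dose range; MEC = lowest dose tested inducing cytokine, PC = dose giving highest level, PL = peak level at 10 μM. Data representative of one of three independent donors.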

[3] = target: T2, Toll-like receptor 7 (Homo sapiens) (UniProt Q9NYK1); assay: Agonist activity at TLR7 in human PBMC assessed as IFNalpha stimulation at 10 uM; procedure, shortened: as §2
T2 sequence (whole entry): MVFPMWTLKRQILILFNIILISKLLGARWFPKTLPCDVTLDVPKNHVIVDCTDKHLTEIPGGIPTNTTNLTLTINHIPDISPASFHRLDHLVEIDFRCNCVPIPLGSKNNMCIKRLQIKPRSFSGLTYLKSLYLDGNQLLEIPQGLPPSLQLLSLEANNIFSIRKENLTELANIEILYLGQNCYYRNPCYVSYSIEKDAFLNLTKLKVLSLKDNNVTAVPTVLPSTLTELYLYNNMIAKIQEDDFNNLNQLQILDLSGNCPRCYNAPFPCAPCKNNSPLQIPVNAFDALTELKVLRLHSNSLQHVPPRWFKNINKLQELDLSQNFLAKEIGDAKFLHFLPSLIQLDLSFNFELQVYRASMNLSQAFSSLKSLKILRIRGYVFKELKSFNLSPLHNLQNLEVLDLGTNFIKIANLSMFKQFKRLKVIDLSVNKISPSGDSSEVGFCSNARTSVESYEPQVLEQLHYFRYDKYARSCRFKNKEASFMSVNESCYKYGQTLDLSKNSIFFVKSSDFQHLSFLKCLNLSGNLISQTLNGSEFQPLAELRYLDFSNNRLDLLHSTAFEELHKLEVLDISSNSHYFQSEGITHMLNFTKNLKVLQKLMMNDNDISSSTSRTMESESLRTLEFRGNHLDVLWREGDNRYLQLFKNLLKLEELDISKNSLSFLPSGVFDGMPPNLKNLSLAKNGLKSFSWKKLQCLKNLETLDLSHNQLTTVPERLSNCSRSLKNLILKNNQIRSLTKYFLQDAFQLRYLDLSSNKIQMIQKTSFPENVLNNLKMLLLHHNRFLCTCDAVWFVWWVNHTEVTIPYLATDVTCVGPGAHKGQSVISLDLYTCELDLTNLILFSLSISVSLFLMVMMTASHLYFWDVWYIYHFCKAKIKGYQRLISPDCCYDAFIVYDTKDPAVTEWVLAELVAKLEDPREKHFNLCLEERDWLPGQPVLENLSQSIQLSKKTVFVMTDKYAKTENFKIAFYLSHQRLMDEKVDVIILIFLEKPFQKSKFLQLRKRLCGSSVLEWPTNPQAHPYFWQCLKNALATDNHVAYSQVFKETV

[4] = target: T1, Toll-like receptor 8 (Homo sapiens); assay: Agonist activity at TLR8 in human PBMC assessed as induction of myeloid dendritic cell maturation by measuring increase in CD86 level at 0.1 uM after 6 hrs by flow cytometry relative to control; procedure, shortened: as §1
[5] = target: T1, Toll-like receptor 8 (Homo sapiens); assay: Agonist activity at TLR8 in human PBMC assessed as TNFalpha level
Procedure, shortened: (§3)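 TNFα secretion by hPBMCs across a μM dose range; MEC = lowest dose tested inducing cytokine, PC = dose giving highest level, PL = peak level at 10 μM. Data representative of one of three independent donors.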

[6] = target: T2, Toll-like receptor 7 (Homo sapiens); assay: Agonist activity at TLR7 in human PBMC assessed as induction of plasmacytoid dendritic cell maturation by measuring increase in MHC-1 level at 0.1 uM after 6 hrs by flow cytometry relative to control; procedure, shortened: as §1
[7] = target: T1, Toll-like receptor 8 (Homo sapiens); assay: Agonist activity at TLR8 in human PBMC assessed as induction of myeloid dendritic cell maturation by measuring HLA-DR level at 0.1 uM after 6 hrs by flow cytometry; procedure, shortened: as §1
[8] = target: T2, Toll-like receptor 7 (Homo sapiens); assay: Agonist activity at TLR7 in human PBMC assessed as induction of plasmacytoid dendritic cell maturation by measuring increase in CD86 level at 0.1 uM after 6 hrs by flow cytometry relative to control; procedure, shortened: as §1
[9] = target: T1, Toll-like receptor 8 (Homo sapiens); assay: Agonist activity at TLR8 in human PBMC assessed as TNFalpha level at 10 uM; procedure, shortened: as §3
[10] = target: T2, Toll-like receptor 7 (Homo sapiens); assay: Agonist activity at TLR7 in human PBMC assessed as induction of plasmacytoid dendritic cell maturation by measuring CD80 level at 0.1 uM after 6 hrs by flow cytometry; procedure, shortened: as §1
[11] = target: T2, Toll-like receptor 7 (Homo sapiens); assay: Agonist activity at TLR7 in human PBMC assessed as induction of plasmacytoid dendritic cell maturation by measuring CD86 level at 0.1 uM after 6 hrs by flow cytometry; procedure, shortened: as §1
[12] = target: T2, Toll-like receptor 7 (Homo sapiens); assay: Agonist activity at TLR7 in human PBMC assessed as induction of plasmacytoid dendritic cell maturation by measuring increase in HLA-DR level at 0.1 uM after 6 hrs by flow cytometry relative to control; procedure, shortened: as §1
[13] = target: T3, Toll-like receptor 7 (Homo sapiens, UniProt Q9NYK1); assay: Agonist activity at human TLR7 expressed in HEK293 cells assessed as induction of NFKappaB activity after 24 hrs by SEAP reporter gene assay
T3 sequence (Q9NYK1 whole entry): T2 sequence (whole entry)
Procedure, shortened: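 HEK293 cells stably transfected with hTLR7 or hTLR8 plus an NFκB-driven SEAP reporter, treated 24 h with compound over a μM range; SEAP secretion read out. EC50 as mean ± SD of three (TLR7) or four (TLR8) independent experiments.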

[14] = target: T1, Toll-like receptor 8 (Homo sapiens); assay: Agonist activity at TLR8 in human PBMC assessed as induction of myeloid dendritic cell maturation by measuring CD86 level at 0.1 uM after 6 hrs by flow cytometry; procedure, shortened: as §1
[15] = target: T4, Toll-like receptor 9 (Homo sapiens) (UniProt Q9NR96); assay: Agonist activity at human TLR9 expressed in HEK293 cells by SEAP reporter gene assay
T4 sequence (whole entry): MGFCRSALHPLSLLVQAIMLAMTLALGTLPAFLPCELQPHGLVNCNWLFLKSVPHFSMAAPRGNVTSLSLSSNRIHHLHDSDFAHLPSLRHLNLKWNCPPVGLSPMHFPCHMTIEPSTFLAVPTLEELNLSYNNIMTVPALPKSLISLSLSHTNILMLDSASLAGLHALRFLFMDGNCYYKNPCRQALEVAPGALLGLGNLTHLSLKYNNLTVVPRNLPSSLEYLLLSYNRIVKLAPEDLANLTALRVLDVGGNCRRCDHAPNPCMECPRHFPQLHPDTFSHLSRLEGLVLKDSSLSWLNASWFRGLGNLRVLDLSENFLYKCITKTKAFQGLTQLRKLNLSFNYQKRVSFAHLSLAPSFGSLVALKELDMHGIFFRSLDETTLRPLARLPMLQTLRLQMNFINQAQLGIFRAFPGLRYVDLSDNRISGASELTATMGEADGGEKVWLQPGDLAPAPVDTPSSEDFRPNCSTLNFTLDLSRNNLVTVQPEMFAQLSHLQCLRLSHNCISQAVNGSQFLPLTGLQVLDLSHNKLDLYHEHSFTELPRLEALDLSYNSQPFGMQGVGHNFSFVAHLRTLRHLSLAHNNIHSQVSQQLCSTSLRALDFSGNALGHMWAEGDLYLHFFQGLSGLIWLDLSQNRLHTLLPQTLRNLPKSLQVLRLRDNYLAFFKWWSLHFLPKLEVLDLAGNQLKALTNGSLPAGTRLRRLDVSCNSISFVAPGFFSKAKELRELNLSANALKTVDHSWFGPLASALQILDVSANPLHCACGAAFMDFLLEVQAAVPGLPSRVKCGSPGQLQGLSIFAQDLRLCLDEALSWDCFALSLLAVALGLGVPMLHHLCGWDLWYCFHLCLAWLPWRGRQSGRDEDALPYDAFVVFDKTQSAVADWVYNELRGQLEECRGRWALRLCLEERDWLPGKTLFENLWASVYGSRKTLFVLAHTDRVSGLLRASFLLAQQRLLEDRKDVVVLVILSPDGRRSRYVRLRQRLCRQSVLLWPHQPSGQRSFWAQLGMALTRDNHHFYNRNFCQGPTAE

[16] = target: Toll-like receptor 3 (Homo sapiens) (UniProt O15455); assay: Agonist activity at human TLR3 expressed in HEK293 cells by SEAP reporter gene assay
Toll-like receptor 3 (Homo sapiens), sequence (O15455 whole entry): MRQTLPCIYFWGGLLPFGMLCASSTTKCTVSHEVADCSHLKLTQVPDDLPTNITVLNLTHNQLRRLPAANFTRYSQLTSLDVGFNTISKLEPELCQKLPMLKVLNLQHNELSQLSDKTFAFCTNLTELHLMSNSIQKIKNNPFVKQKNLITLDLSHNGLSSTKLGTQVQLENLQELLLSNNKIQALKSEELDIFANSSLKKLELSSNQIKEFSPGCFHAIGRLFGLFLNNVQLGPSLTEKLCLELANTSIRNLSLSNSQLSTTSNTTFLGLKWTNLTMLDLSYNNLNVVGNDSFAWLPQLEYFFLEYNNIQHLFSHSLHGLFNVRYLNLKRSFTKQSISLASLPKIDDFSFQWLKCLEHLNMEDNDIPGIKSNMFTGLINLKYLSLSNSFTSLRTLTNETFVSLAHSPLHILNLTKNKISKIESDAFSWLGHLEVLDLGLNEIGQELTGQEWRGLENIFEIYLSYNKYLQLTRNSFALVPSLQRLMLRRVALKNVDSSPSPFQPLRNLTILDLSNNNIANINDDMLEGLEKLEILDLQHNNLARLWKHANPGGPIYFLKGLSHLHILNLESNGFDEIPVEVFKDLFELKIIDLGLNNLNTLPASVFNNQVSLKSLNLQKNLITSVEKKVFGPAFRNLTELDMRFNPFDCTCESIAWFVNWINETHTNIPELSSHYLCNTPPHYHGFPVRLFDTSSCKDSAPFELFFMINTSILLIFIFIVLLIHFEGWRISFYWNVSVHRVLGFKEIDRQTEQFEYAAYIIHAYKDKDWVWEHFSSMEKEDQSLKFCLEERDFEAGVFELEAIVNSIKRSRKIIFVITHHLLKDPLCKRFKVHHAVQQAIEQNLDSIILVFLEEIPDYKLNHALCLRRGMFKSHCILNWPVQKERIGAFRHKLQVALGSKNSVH

`CCOCc1nc2c(N)nc3ccccc3c2n1CC(C)(C)O` was tested. Which fold change (FC) [1] did it give?
The fold change (FC) was 1.4.

And the ECmax [2]?
Its ECmax is 10 µM.

And the MEC [2]?
The MEC was 0.08 µM.

And the Activity [3]?
The Activity was 1410 pg/mL.

What about the fold change (FC) [4] of the same molecule?
The fold change (FC) was 1.9.

And the MEC [5]?
Its MEC is 2 µM.

Which results are given for `CCCCOc1nc(N)c2[nH]c(=O)n(CC3CCN(CCO)CC3)c2n1`?
fold change (FC) [6]: 1.5 to 1.7; ECmax [2]: 0.4 µM; MEC [2]: 0.4 µM; Activity [7]: inactive; fold change (FC) [8]: 1.7 to 2.3; Activity [3]: 4730 pg/mL; Activity [9]: 2740 pg/mL; Activity [10]: inactive; Activity [11]: inactive; fold change (FC) [12]: 1.5 to 1.7; MEC [5]: 10 µM; EC50 [13]: 23.1 µM; Activity [14]: inactive

Which fold change (FC) [6] does the source give for `CCCCOc1nc(N)c2[nH]c(=O)n(CCCCCC3CCNCC3)c2n1` here?
The fold change (FC) was 1.7 to 2.3.

And the Activity [3]?
The Activity was 4680 pg/mL.

And the fold change (FC) [12]?
Its fold change (FC) is 1.7 to 2.3.

What about the EC50 [13] of the same molecule?
The EC50 was 0.45 µM.

For `CCCCOc1nc(N)c2[nH]c(=O)n(CC3CCN(CCN)CC3)c2n1`, which fold change (FC) [6] is on record?
Its fold change (FC) is 1.5 to 1.7.

And the fold change (FC) [8]?
Its fold change (FC) is 1.7 to 2.3.

What about the Activity [3] of the same molecule?
Its Activity is 3040 pg/mL.

What about the Activity [10] of the same molecule?
The Activity was “inactive”.

And the Activity [11]?
The Activity was “inactive”.

What about the fold change (FC) [12] of the same molecule?
Its fold change (FC) is 1.5 to 1.7.

What about the EC50 [13] of the same molecule?
Its EC50 is 30 µM.

Which results are given for `CCC[C@H](C)Oc1nc(N)c2[nH]c(=O)n(CCCCCC3CCNCC3)c2n1`?
fold change (FC) [6]: 1.7 to 2.3; Activity [3]: 2640 pg/mL; fold change (FC) [12]: 1.7 to 2.3; EC50 [13]: 0.24 µM

Which fold change (FC) [6] does the source give for `CCC[C@@H](C)Oc1nc(N)c2[nH]c(=O)n(CC3CCNCC3)c2n1` here?
Its fold change (FC) is 1.2 to 2.4.

What about the Activity [15] of the same molecule?
The Activity was “inactive”.

And the Activity [16]?
The Activity was “inactive”.

What about the Activity [3] of the same molecule?
Its Activity is 6210 pg/mL.

What about the Activity [10] of the same molecule?
The Activity was “inactive”.

And the Activity [11]?
Its Activity is “inactive”.

And the fold change (FC) [12]?
The fold change (FC) was 1.2 to 2.4.

And the EC50 [13]?
The EC50 was 35.8 µM.
